Measurements published in ChEMBL document CHEMBL2412970, “Synthesis and anticancer activity of 2,4-disubstituted furo[3,2-b]indole derivatives” (Eur J Med Chem, 2013).
Calls of active or inactive are those of the source. The rule behind the calls is not given here.

Tests used:
[1] = test system: K562; assay: Cytotoxicity against human K562 cells after 48 hrs by sulforhodamine B assay; format: functional; conditions: K562, 48 h
[2] = test system: OVCAR-8; assay: Cytotoxicity against human OVCAR8 cells after 48 hrs by sulforhodamine B assay; format: functional; conditions: OVCAR-8, 48 h
[3] = test system: A498; assay: Induction of apoptosis in human A498 cells assessed as caspase-3 activation at 0.5 uM after 24 hrs by Western blotting analysis; format: functional, cell-based
Method in brief: (§1)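 A498 cells exposed for 6, 12, 24, 36 or 48 h, then washed in PBS and lysed. Lysates were held on ice for 30 min and spun at 12 000g for 20 min. Supernatant protein was measured by Bradford assay, run on 10% SDS-PAGE and transferred to nitrocellulose. Blots were probed for AIF, Endo G, Apaf-1, cytochrome c, caspase 9 and caspase 3, with β-actin as loading control; n = 3 independent experiments.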

[4] = test system: NCI-H322M; assay: Cytotoxicity against human NCI-H322M cells after 48 hrs by sulforhodamine B assay; format: functional
[5] = test system: A498; assay: Induction of apoptosis in human A498 cells assessed as late apoptotic cells at 0.5 uM after 48 hrs by AnnexinV/FITC-propidium iodide staining-based flow cytometry (reference value: 9.6%); format: functional
Method in brief: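 Flow cytometry with annexin V-FITC/PI double labeling of A498 cells treated for 12, 24, 36 or 48 h; untreated cells served as the 0 h control. Stained in binding buffer for 15 min at room temperature in the dark, with more binding buffer added just before analysis. Annexin V+/PI− (Q4) counted as early apoptotic and annexin V+/PI+ (Q2) as late apoptotic.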

[6] = test system: NCI-H23; assay: Cytotoxicity against human NCI-H23 cells after 48 hrs by sulforhodamine B assay; format: functional; conditions: NCI-H23, 48 h
[7] = test system: KM12; assay: Cytotoxicity against human KM12 cells after 48 hrs by sulforhodamine B assay; format: functional; conditions: KM12, 48 h
[8] = test system: SR; assay: Cytotoxicity against human SR cells after 48 hrs by sulforhodamine B assay; format: functional
[9] = test system: A498; assay: Cell cycle arrest in human A498 cells assessed as accumulation at sub-G1 phase at 0.5 uM by propidium iodide staining-based flow cytometry; format: functional; conditions: TDE = time-dependent effect
[10] = test system: HOP-62; assay: Cytotoxicity against human HOP62 cells after 48 hrs by sulforhodamine B assay; format: functional; conditions: HOP-62, 48 h
[11] = test system: HL-60(TB); assay: Cytotoxicity against human HL-60(TB) cells after 48 hrs by sulforhodamine B assay; format: functional; conditions: HL-60, 48 h
[12] = test system: SK-OV-3; assay: Cytotoxicity against human SKOV3 cells after 48 hrs by sulforhodamine B assay; format: functional; conditions: SK-OV-3, 48 h
[13] = test system: A498; assay: Cell cycle arrest in human A498 cells assessed as accumulation at G2/M phase at 0.5 uM after 36 hrs by propidium iodide staining-based flow cytometry (reference value: 5.39 +/- 0.01%); format: functional
[14] = test system: SK-MEL-2; assay: Cytotoxicity against human SK-MEL-2 cells after 48 hrs by sulforhodamine B assay; format: functional; conditions: SK-MEL-2, 48 h
[15] = test system: A498; assay: Cell cycle arrest in human A498 cells assessed as accumulation at G2/M phase at 0.5 uM by propidium iodide staining-based flow cytometry; format: functional; conditions: TDE = time-dependent effect
[16] = test system: NCI/ADR-RES; assay: Cytotoxicity against human NCI/ADR-RES cells after 48 hrs by sulforhodamine B assay; format: functional
[17] = test system: 786-0; assay: Cytotoxicity against human 786-0 cells after 48 hrs by sulforhodamine B assay; format: functional; conditions: 786-0, 48 h
[18] = test system: A498; assay: Cell cycle arrest in human A498 cells assessed as accumulation at sub-G1 phase at 0.5 uM after 36 hrs by propidium iodide staining-based flow cytometry (reference value: 0.10 +/- 0.07%); format: functional
[19] = test system: A498; assay: Antitumor activity against human A498 cells xenografted in BALB/cAnN.Cg-Foxn1nu/CrlNarl nude mouse assessed as suppression of tumor growth at 30 to 60 mg/kg/day, ip qd; format: functional, organism-based; conditions: TDE = time-dependent effect
Method in brief: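 Male nude mice (18–20 g, 4–6 weeks) were inoculated subcutaneously with A498 cells, 2 × 10⁶ per mouse in 0.1 mL PBS. Once tumors reached 100 mm³, mice were randomized and given ip doses of 30 or 60 mg/kg, 5 times per week for 4 weeks. Body weight and tumor size were recorded every 7 days over 28 days. Volume = 1/2 ([…]).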

[20] = test system: Detroit 551; assay: Cytotoxicity against human Detroit 551 cells after 48 hrs by MTT assay; format: cell-based; conditions: Detroit 551, 48 h
[21] = test system: A498; assay: Cell cycle arrest in human A498 cells assessed as accumulation at G0/G1 phase at 0.5 uM after 36 hrs by propidium iodide staining-based flow cytometry (reference value: 78.70 +/- 0.02%); format: functional
[22] = test system: OVCAR-3; assay: Cytotoxicity against human OVCAR3 cells after 48 hrs by sulforhodamine B assay; format: functional; conditions: OVCAR-3, 48 h
[23] = test system: SF-268; assay: Cytotoxicity against human SF268 cells after 48 hrs by sulforhodamine B assay; format: functional; conditions: SF-268, 48 h
[24] = test system: NCI-H226; assay: Cytotoxicity against human NCI-H226 cells after 48 hrs by sulforhodamine B assay; format: functional; conditions: NCI-H226, 48 h
[25] = test system: A498; assay: Induction of apoptosis in human A498 cells assessed as caspase-9 activation at 0.5 uM after 24 hrs by Western blotting analysis; format: functional, cell-based; method in brief: as §1
[26] = test system: COLO 205; assay: Cytotoxicity against human COLO205 cells after 48 hrs by MTT assay; format: functional, cell-based; conditions: COLO 205, 48 h
Method in brief: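 Cells were treated with a range of concentrations for 48 h. Viability was read by MTT: formazan was dissolved in DMSO and absorbance read at 570 nm. Untreated or 0.1% DMSO cells served as control. Data are mean from three independent experiments. HL-60, H460 and COLO 205 were kept in RPMI-1640 with 10% FBS and penicillin/streptomycin.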

[27] = test system: A498; assay: Cytotoxicity against human A498 cells assessed as reduction in cell viability at 1 uM after 48 hrs by MTT assay relative to control; format: functional
[28] = test system: A498; assay: Cytotoxicity against human A498 cells assessed as reduction in cell viability at 0.5 uM after 48 hrs by MTT assay relative to control; format: functional
[29] = test system: LOX IMVI; assay: Cytotoxicity against human LOXIMVI cells after 48 hrs by sulforhodamine B assay; format: functional
[30] = read-out: pLC50 (the source's name) (converted)

SMILES: OCc1ccc(Cn2c3ccccc3c3oc(CO)cc32)o1
- GI50 [1]: 45.7 µM
- CC50 [1, 30]: > 100 µM
- TGI ([1]; read-out: pTGI): > 100 µM
- GI50 [2]: > 100 µM
- CC50 [2, 30]: > 100 µM
- TGI ([2]; read-out: pTGI): > 100 µM
- Activity [3]: Active
- GI50 [4]: > 100 µM
- CC50 [4, 30]: > 100 µM
- TGI ([4]; read-out: pTGI): > 100 µM
- Activity [5]: 21.2%
- GI50 [6]: > 100 µM
- CC50 [6, 30]: > 100 µM
- TGI ([6]; read-out: pTGI): > 100 µM
- GI50 [7]: > 100 µM
- CC50 [7, 30]: > 100 µM
- TGI ([7]; read-out: pTGI): > 100 µM
- GI50 [8]: 89.1 µM
- CC50 [8, 30]: > 100 µM
- TGI ([8]; read-out: pTGI): > 100 µM
- Activity [9]: tde
- GI50 [10]: > 100 µM
- CC50 [10, 30]: > 100 µM
- TGI ([10]; read-out: pTGI): > 100 µM
- GI50 [11]: > 100 µM
- CC50 [11, 30]: > 100 µM
- TGI ([11]; read-out: pTGI): > 100 µM
- GI50 [12]: > 100 µM
- CC50 [12, 30]: > 100 µM
- TGI ([12]; read-out: pTGI): > 100 µM
- Activity [13]: 15.98%
- GI50 [14]: > 100 µM
- CC50 [14, 30]: > 100 µM
- TGI ([14]; read-out: pTGI): > 100 µM
- Activity [15]: tde
- GI50 [16]: > 100 µM
- CC50 [16, 30]: > 100 µM
- TGI ([16]; read-out: pTGI): > 100 µM
- GI50 [17]: 50.1 µM
- CC50 [17, 30]: > 100 µM
- TGI ([17]; read-out: pTGI): > 100 µM
- Activity [18]: 3.16%
- Activity [19]: tde
- IC50 [20]: > 50 µM
- Activity [21]: 69.69%
- GI50 [22]: 8.91 µM
- CC50 [22, 30]: > 100 µM
- TGI ([22]; read-out: pTGI): > 100 µM
- GI50 [23]: 97.7 µM
- CC50 [23, 30]: > 100 µM
- TGI ([23]; read-out: pTGI): > 100 µM
- GI50 [24]: 0.224 µM
- TGI ([24]; read-out: pTGI (converted)): 0.55 µM
- Activity [25]: Active
- IC50 [26]: 31.1 µM
- Activity [27]: 19.4%
- Activity [28]: 37.5%
- GI50 [29]: 66.1 µM
- CC50 [29, 30]: > 100 µM
- TGI ([29]; read-out: pTGI): > 100 µM
